# Assay outcomes: PubChem, The Scripps Research Institute Molecular Screening Center
# Rows were chosen to be rich in hits. Some 1.8% of all compounds tested hit in one or more screens of this group.
# NPY2 pot ag: human NPY-Y2 potentiation or agonism, primary screen; cells expressing NPY-Y2, potentiator/agonist read-out; activation, % at 3.6 µM; 220,000 compounds, 0.45% hits; in the data active = activation above about 27%;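 note: cells stimulated with NPY near EC25 plus isoproterenol at EC100; 0% = vehicle plus submaximal agonist and 100% = vehicle plus saturating agonist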
# NPY1 pot ag: potentiates or activates human NPY-Y1 receptor; P25929; NPY-Y1 expressing cells, potentiator/agonist activation; activation, % at 3.6 µM; 220,000 compounds, 0.37% hits; AID 1304; in the data active = activation above about 33%, passing the limit was not always enough;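 note: cells stimulated with NPY at EC10 then isoproterenol at EC100; 0% = low agonist plus stimulus and 100% = saturating agonist plus stimulus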
# Target sequence (P25929 whole entry, looked up): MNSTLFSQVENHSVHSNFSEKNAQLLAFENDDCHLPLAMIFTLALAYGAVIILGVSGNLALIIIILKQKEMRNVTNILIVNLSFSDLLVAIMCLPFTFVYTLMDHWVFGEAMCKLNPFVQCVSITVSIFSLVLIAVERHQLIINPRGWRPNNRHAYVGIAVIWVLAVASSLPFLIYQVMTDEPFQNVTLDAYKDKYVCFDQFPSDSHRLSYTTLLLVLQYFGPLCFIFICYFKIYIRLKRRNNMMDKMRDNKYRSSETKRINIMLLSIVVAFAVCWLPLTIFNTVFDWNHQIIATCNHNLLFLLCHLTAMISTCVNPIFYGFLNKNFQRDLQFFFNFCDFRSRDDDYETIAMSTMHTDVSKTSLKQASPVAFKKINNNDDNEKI
# NPY-Y1 antag: antagonists of human neuropeptide Y receptor Y1; HEK293-CNG Y1 cells, membrane potential fluorescence; NPY at EC95, then isoproterenol; P25929; AID 1040; inhibition, % at 3.6 µM; 200,000 compounds, 1% hits;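 active = inhibition above the campaign mean inhibition of all tested compounds plus 3 SD, cut at about 20% in these data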;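 note: 0% = DMSO wells given NPY plus isoproterenol and 100% = isoproterenol alone without NPY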
#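 Assay system: HEK293 cells with Y1 receptor plus CNG channel | Probe or stimulus: NPY (25 nM), isoproterenol (1 µM), Ro 20-1724 (25 µM) | Timing: Compound incubation 1 h at room temperature, readout 45 min post-stimulation | Measured by: Membrane-potential fluorescent dye readout | Benchmarks: High control isoproterenol alone, low control NPY with isoproterenol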
# NPY-Y2 antag: blocks the human neuropeptide Y Y2 receptor; P49146; NPY-Y2 expressing cells, antagonist mode; inhibition, % at 2.7 µM; 140,000 compounds, 0.99% hits; AID 793; in the data active = inhibition above about 17%;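 note: 0% = vehicle with agonist challenge and 100% = reference antagonist with challenge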
# NPY1 antag ctr: human NPY-Y1 antagonism in NPY-Y2 counter-screen | 710 compounds, 19% hits | shares compounds with NPY-Y2 antag | inhibition, % at 3.6 µM | cell-based NPY-Y1 antagonism counterscreen; in the data active = inhibition above about 20%;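 note: cells challenged with NPY then isoproterenol with cAMP sensed through a CNG channel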
# NPY2 antag conf: confirmation of human neuropeptide Y receptor Y2 antagonists; shares compounds with NPY-Y2 antag; 710 compounds, 32% hits; inhibition, % at 2.8 µM; HEK293 NPY-Y2 CNG channel, membrane potential fluorescence;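 active = mean inhibition of triplicate wells above the hit cutoff set in the primary screen, cut at about 17% in these data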;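 note: 0% = DMSO with NPY challenge and 100% = BIIE0246 high control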
# The depositor's hits bear a star; . = not tested or not shown.
SMILES,NPY2 pot ag,NPY1 pot ag,NPY-Y1 antag,NPY-Y2 antag,NPY1 antag ctr,NPY2 antag conf
Cc1cc(C)cc(N2C(=O)C3C4C=CC(C4)C3C2=O)c1 (centres undefined),1.4,0.3,-7.1,3.6,.,.
Cc1cc(NC(=O)C2CCCCC2)n(-c2nc3ccccc3[nH]2)n1,-13.7,-22.8,9.2,17.5*,22.3*,13.0
O=S(=O)(Nc1ccc(N=Nc2ccccc2)cc1)c1ccccc1,8.3,20.1,-2.5,-2.2,.,.
CC(=O)Nc1ccccc1OCC(=O)NCCC1=CCCCC1,3.3,16.4,-0.6,.,.,.
Cc1cccc2cc(C#N)c(SCC(=O)Nc3ccccc3N3CCOCC3)nc12,10.6,-8.7,-1.0,0.2,.,.
O=S1(=O)CC(O)C(N2CCCCC2)C1 (centres undefined),1.6,-10.1,0.9,-0.2,.,.
Cc1ccc(CNc2nc(C)nc3sc4c(c23)CCC4)cc1,-32.3,-34.2,13.7,20.4*,27.5*,20.5*
CC(=O)c1ccc(NC(=S)Nc2cccc(Cl)c2C)cc1,14.3,4.4,4.4,.,.,.
COc1ccc(-c2noc(CSc3nc(-c4ccccc4)cc(=O)[nH]3)n2)cc1,-3.7,6.4,6.2,24.6*,2.6,0.9
COc1ccc(N(C)S(=O)(=O)c2cccc3cccnc23)c(OC)c1,1.6,-3.7,3.2,3.4,.,.
Cc1cc(N2CCN(c3ccccc3)CC2)n2c(n1)nc1ccccc12,-27.6,-39.8,12.4,22.4*,3.3,4.6
CCN1C(=O)[C@@H]2C(C(=O)c3cnccn3)=NN[C@@H]2C1=O,-5.7,-11.3,.,.,.,.
CCOC(=O)CSc1nnc(COc2cccc(C)c2)o1,-3.4,10.0,4.8,.,.,.
Nc1ncnc(Nc2ccc(F)cc2)n1,4.6,-2.9,-2.9,-0.5,.,.
O=C(CN1CCN(c2cccc(C(F)(F)F)c2)CC1)Nc1cccc(C(F)(F)F)c1,-11.1,-54.1,5.1,17.4*,24.3*,21.6*
Cc1cc(C)n(-c2nnc(C)n2/N=C/c2ccccc2OCc2ccccc2Cl)n1,-3.0,-3.9,10.7,17.5*,20.1*,10.8
CCC(C)(C)NC(=O)C(c1cccn1C)N(C(=O)Cn1nnc2ccccc21)c1ccccc1OC (centres undefined),4.1,-11.6,1.7,4.6,.,.
Cc1cc(OCC(=O)O/N=C(\N)c2ccccc2)ccc1Cl,-4.1,-9.5,9.6,19.1*,6.6,9.8
CCOC(=O)c1c(NC(=O)CSc2nc3ccccc3s2)sc(C(C)=O)c1C,-32.3,-33.2,39.0*,22.3*,.,.
S=C(N/N=C/c1ccccc1Cl)Nc1ccccc1,-14.8,-34.5,9.9,5.0,.,.
COc1ccc(NC(=O)c2n[nH]c(=O)c3ccccc23)cc1S(=O)(=O)N1CCCCC1,-9.4,-17.6,3.7,27.1*,14.6,19.1*
O=C(Nc1ccc(Cl)cc1C(=O)Nc1ccc(Br)cn1)c1ccco1,-27.5,-90.8,20.9*,30.8*,.,.
COC(=O)c1cc2occc2n1Cc1nc(-c2ccccc2Cl)oc1C,-4.9,3.8,3.6,19.9*,13.5,20.4*
CCN(CC)c1nc2cc(OC)ccc2cc1C#N,15.1,-1.9,2.8,23.2*,1.4,4.5
CCC(=O)N(Cc1ccco1)c1nc(-c2ccccc2)cs1,7.9,-10.6,9.5,9.8,.,.
SMILES,NPY2 pot ag,NPY1 pot ag,NPY-Y1 antag,NPY-Y2 antag,NPY1 antag ctr,NPY2 antag conf
COc1ccc(CC(=O)NNC(=O)c2nn(Cc3ccccc3)c(=O)c3ccccc23)cc1OC,-16.6,-1.2,.,.,.,.
COc1ccc(/C=N/NC(=O)c2nc(-c3ccccc3)cc(-c3ccccc3)n2)cc1,-56.9,-52.8,2.5,19.9*,21.8*,26.9*
CCOC(=O)Cn1c(S(=O)(=O)Cc2cccc(F)c2)nc(-c2ccccc2)c1-c1ccccc1,-12.2,-18.4,16.4,19.3*,16.6,9.3
Cc1ccc(-c2csc(N(CCCN3CCOCC3)C(=O)c3ccco3)n2)cc1,-12.9,-35.3,14.4,17.7*,14.0,11.1
O=C(NC1CCCCC1)C(c1ccco1)N(Cc1cccnc1)C(=O)C1COc2ccccc2O1 (centres undefined),-4.8,-20.1,15.1,18.5*,3.6,5.9
COc1cc(C2=Nc3ccc(Br)cc3C(c3ccccc3)N2CC(=O)NN)cc(OC)c1OC (centres undefined),12.9,9.2,.,.,.,.
COc1ccc(NC(=O)CC2C(=O)N(c3ccc(OC)cc3)C(=O)N2Cc2ccc(OC)c(OC)c2)cc1 (centres undefined),-16.8,4.5,1.2,.,.,.
CCn1c(SCc2ccccc2Cl)nc2nc3c(cc2c1=O)CCCC3,-2.2,-52.1,3.3,18.4*,8.8,13.9
O=C(COC(=O)[C@H](Cc1ccccc1)NC(=O)c1cccs1)NC1CC1,-10.7,-12.0,1.1,1.3,.,.
CN1C(=O)c2ccc(C(=O)NCc3ccc4c(c3)OCO4)cc2C1=O,-16.8,5.9,7.8,3.5,.,.
CCOC(=O)c1c(NC(=O)CCNCc2ccco2)sc2c1CCC2,-14.6,8.6,.,.,.,.
COc1cc(S(=O)(=O)NCc2ccc3c(c2)OCO3)ccc1Cl,-6.6,-10.2,7.8,7.4,.,.
Cc1c(NC(=O)C(Sc2ccccc2)c2ccccc2)cccc1[N+](=O)[O-] (centres undefined),-10.4,0.7,5.8,17.7*,8.0,12.4
CCN(CC)c1c([N+](=O)[O-])c(=O)n(CC)c2ccccc12,3.1,6.3,.,.,.,.
COc1ccc(C(=O)/C(=C/N(C)C)S(=O)(=O)c2ccccc2)cc1,3.0,3.5,-0.2,.,.,.
OCC1CCCN(c2nc(CN3CCCCC3)nc3scc(-c4ccccc4)c23)C1 (centres undefined),3.7,-20.5,16.6,23.2*,17.9,16.9
CCn1cc(CN(C)S(=O)(=O)c2ccc3ccccc3c2)c(C)n1,14.3,0.6,-1.4,24.6*,11.9,1.4
Cc1ccc(OCCN2C(=O)S/C(=C\c3ccc(C)o3)C2=O)cc1,-5.2,-2.8,4.2,17.2*,4.6,6.0
COc1ccc(NC(=O)c2c(NC(=O)CCC(=O)O)sc(-c3ccccc3)c2C)cc1,-17.6,-5.2,12.3,.,.,.
N#Cc1cc2ccccc2nc1SCC(=O)Nc1ccccc1N1CCOCC1,-1.1,8.8,8.4,17.3*,0.1,3.7
Cc1ccc(C(=O)NNC(=O)/C=C\C(=O)O)cc1,-20.4,-12.5,.,.,.,.
CCOC(=O)/C(N=Nc1ccc(Cl)cc1)=C(/O)c1ccc([N+](=O)[O-])cc1,-7.3,5.1,0.1,17.3*,-0.8,-0.9
COc1ccccc1NC(=O)Cn1nnc(-c2ccccc2NC(=O)c2cnccn2)n1,7.5,10.9,1.8,.,.,.
Cc1cccc(OCCCSc2nc3ccc(C)cc3[nH]2)c1,-31.0,-35.3,15.7,17.4*,12.3,16.9
Cc1ccccc1N1C(=O)c2ccccc2N2C(=O)c3ccccc3C12 (centres undefined),-17.0,-9.1,12.0,22.7*,4.8,6.9
OC(COc1ccc(CNCc2cccnc2)cc1)CN1CCc2ccccc2C1 (centres undefined),-11.4,-16.2,9.6,.,.,.
CCn1c2c(c(=N)c3c1CCC3)CCC2,18.1,4.4,-1.6,1.9,.,.
COC(=O)C1=C(C(=O)OC)SC2(S1)C(C(=O)OC)=C(C(=O)OC)SC1=C2c2cccc(C)c2NC1(C)C,-3.2,7.5,5.0,17.6*,9.4,33.5*
CC1CCC(C(C)C)C(OC(=O)Cn2c(-c3ccc(Cl)cc3)[n+](C)c3ccccc32)C1 (centres undefined),-60.3,-61.3,.,.,.,.
